The record followed here is article PMC12062833 (RSC Medicinal Chemistry, 2025).

In data set [1] the test system is Pseudomonas aeruginosa (ATCC 9027). The data set is described as follows: Antibacterial MIC, macrodilution method, P. aeruginosa. Format: cell-based. The note with it: ATCC9027, read-out: MIC P. aeruginosa. The procedure, abridged: (§1)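 CLSI M07-A9 tube macrodilution. Strains were grown overnight on nutrient agar at 37 °C, and colonies were suspended in Mueller-Hinton broth. Inoculum was 1 × 10^6 per mL (5 × 10^5 per mL in test). DMSO stock was 5120 μg/mL. Final concentrations were 256 to […] in 2 mL. Tubes were incubated at 37 °C for 16–20 h. Controls were inoculum with and without 1% DMSO, and broth alone.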

Data set [2] deals with Capan-1 pancreatic adenocarcinoma cells. The data set is described as follows: Antiproliferative assay. It counts as cell-based. The following applies: Homo sapiens, CAPAN-1, 72 h, read-out: IC50 Capan-1. In short, it runs like this:
(§2)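 Adherent lines were seeded at 500 (Capan-1), 1000 (LN-229, HCT-116) or 1500 (NCI-H460) cells/well and dosed after overnight incubation. Suspension lines were seeded at 2500 (HL-60, K-562, Z-138) or 5500 (DND-41) cells/well directly onto compound. Seven 5-fold concentrations ran from 100 to 0.006 μM for 72 h. Viability was read as MTS absorbance at 490 nm after 3 h, and IC50 was derived from OD values. Two independent experiments.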

Data set [3] has as its system Escherichia coli (ATCC 25922). The data set is described as follows: Antibacterial MIC, macrodilution method, E. coli. It counts as cell-based. The following applies: ATCC25922, read-out: MIC E. coli. In short, it runs like this:
as §1

Data set [4] deals with LN-229 glioblastoma cells. The data set is described as follows: Antiproliferative assay. The note with it: Homo sapiens, LN-229, 72 h, read-out: IC50 LN-229. Format: cell-based. The procedure, abridged: as §2
The subject of data set [5] is eight human tumor cell lines. The data set is described as follows: Antiproliferative assay, span over the panel of tumor cell lines. It counts as cell-based. The following applies: 72 h, read-out: IC50 range across tested tumor cell lines. The procedure, abridged:
as §2

The test system of data set [6] is Klebsiella pneumoniae (ATCC 27736). The data set is described as follows: Antibacterial MIC, macrodilution method, K. pneumoniae. The following applies: ATCC27736, read-out: MIC K. pneumoniae. Format: cell-based. The procedure, abridged:
as §1

In data set [7] the test system is HCT-116 colon carcinoma cells. The data set is described as follows: Antiproliferative assay. It counts as cell-based. The note with it: Homo sapiens, HCT-116, 72 h, read-out: IC50 HCT-116. In short, it runs like this:
as §2

Data set [8] has as its system K-562 chronic myeloid leukemia cells. The data set is described as follows: Antiproliferative assay. Format: cell-based. The following applies: Homo sapiens, K562, 72 h, read-out: IC50 K-562. The procedure, abridged: as §2
In data set [9] the test system is HL-60 acute myeloid leukemia cells. The data set is described as follows: Antiproliferative assay. Format: cell-based. The following applies: Homo sapiens, HL-60, 72 h, read-out: IC50 HL-60. The procedure, abridged: as §2
In data set [10] the test system is Staphylococcus aureus (ATCC 25923). The data set is described as follows: Antibacterial MIC, macrodilution method, S. aureus. It counts as cell-based. The note with it: ATCC25923, read-out: MIC S. aureus. The procedure, abridged:
as §1

Data set [11] relates to NCI-H460 non-small cell lung cancer cells. The data set is described as follows: Antiproliferative assay. It counts as cell-based. The note with it: Homo sapiens, NCI-H460, 72 h, read-out: IC50 NCI-H460. In short, it runs like this: as §2
For data set [12], the system named is Enterococcus faecalis (ATCC 29212). The data set is described as follows: Antibacterial MIC, macrodilution method, E. faecalis. Format: cell-based. The following applies: MHB, 37 °C.
The test system of another data set is salmon sperm DNA. The data set is described as follows: Fluorescent intercalator displacement. It counts as binding. The following applies: tested at 250, 100 and 40 μM; result in words. In short, it runs like this:
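Competitive fluorescence-polarization displacement. Acridine orange (50 nM) and salmon sperm DNA (6 μg/mL) were mixed with test compound at 250, 100 or 40 μM in HEN buffer (10 mM HEPES pH 7.5, 1 mM EDTA, 100 mM NaCl). Mixtures stood 20 min in the dark. mP was normalized to the DMSO control, with mitoxantrone (10 μM) as positive control.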

In data set [13] the test system is Z-138 non-Hodgkin's lymphoma cells. The data set is described as follows: Antiproliferative assay. It counts as cell-based, human. The following applies: read-out: IC50 Z-138; 72 h incubation, two independent experiments. In short, it runs like this:
as §2

For the next data set, the system named is PBMC from healthy donors. The data set is described as follows: Cytotoxicity test on normal peripheral blood mononuclear cells. Format: cell-based, human. The note with it: PBMC of two healthy donors, 72 h, result in words.

≈ marks a conversion by molar mass, not a printed value. Entries after “also recorded” stand apart in the source; their conditions may differ.

As usually defined, the MIC is the lowest concentration that inhibits growth of the organism. By IC50 is commonly meant the concentration that gives 50% inhibition.

Regarding `c1ccc2[nH]c(-c3ccc(OCCN4CCOCC4)cc3)nc2c1` [Compound 13, 4-(2-(4-(1H-Benzo[d]imidazol-2-yl)phenoxy)ethyl)morpholine], the minimal inhibitory concentration (MIC) in data set [1], in data set [3], in data set [6] and in [10] was over 256 µg/mL in each case. Moreover, the IC50 in data set [2] was 42.1 ± 3.7 µM; in data set [4], over 100 µM; in data set [5], 37.3 to 79.8 µM; in data set [7] it was over 100 µM; in [8], 79.8 ± 1.3 µM; in data set [9] it was 54.2 ± 4.1 µM. The IC50 in [11] was over 100 µM.

For `O=C(COc1ccc(-c2nc3ccc(Cl)cc3[nH]2)cc1)N1CCOCC1` [Compound 17, 2-(4-(6-Chloro-1H-benzo[d]imidazol-2-yl)phenoxy)-1-morpholinoethan-1-one], the MIC in data set [1], in data set [3], in data set [6] and in [10] was over 256 µg/mL throughout. The “MIC E. faecalis” value in [12] worked out at 0.5 µg/mL (≈ 1.34 µM). Further, the IC50 in data set [2] was 28.5 ± 4.4 µM; in [4], over 100 µM; in data set [7], over 100 µM; in data set [8] it was over 100 µM; in [9], over 100 µM; in data set [11], over 100 µM.

On to `O=C(COc1ccc(-c2nc3ccccc3[nH]2)cc1F)N1CCOCC1` [Compound 22, 2-(4-(1H-Benzo[d]imidazol-2-yl)-2-fluorophenoxy)-1-morpholinoethan-1-one], for which the “DNA intercalation (acridine orange displacement, fluorescence polarization)” value (shortened to “DNA intercalation”) with salmon sperm DNA is listed as “exhibit clear intercalating properties”. The IC50 in data set [2], in [4], in data set [7], in data set [8], in data set [9] and in data set [11] was over 100 µM in each case.

`Fc1cc(-c2nc3ccc(Cl)cc3[nH]2)ccc1OCCN1CCOCC1` [Compound 24, 4-(2-(4-(6-Chloro-1H-benzo[d]imidazol-2-yl)-2-fluorophenoxy)ethyl)morpholine]: the MIC in data set [1], in data set [3], in [6] and in data set [10] was over 256 µg/mL throughout. Besides, the IC50 was at least 80.5 µM in data set [13]; over 100 µM in data set [2]; over 100 µM in data set [4]; over 100 µM in [7]; over 100 µM in data set [8]; over 100 µM in [9]. In data set [11], the IC50 is over 100 µM.

With `Clc1ccc2nc(-c3ccc(OCCN4CCOCC4)cc3)[nH]c2c1` [Compound 16, 4-(2-(4-(6-Chloro-1H-benzo[d]imidazol-2-yl)phenoxy)ethyl)morpholine], the minimal inhibitory concentration (MIC) in data set [1] was over 256 µg/mL; in data set [3], 256 µg/mL (≈ 715 µM); in data set [6] it was over 256 µg/mL; in data set [10] it was 64 µg/mL (≈ 179 µM). In data set [12], the “MIC E. faecalis” value turned out to be 0.25 µg/mL (≈ 0.699 µM). Further, the IC50 in data set [2] was 45 ± 5.1 µM; in data set [4], over 100 µM; in data set [5] it was 37.3 to 79.8 µM; in [7] it was over 100 µM; in data set [8], 37.3 ± 3.9 µM; in data set [9] it was 51.6 ± 1.5 µM. The IC50 in data set [11] is over 100 µM.

Turning to `CCN(CC)CCOc1ccc(-c2nc3ccc(Cl)cc3[nH]2)cc1F` [Compound 23, 2-(4-(6-Chloro-1H-benzo[d]imidazol-2-yl)-2-fluorophenoxy)-N,N-diethylethan-1-amine], the MIC in data set [1] is over 256 µg/mL; in data set [3], 256 µg/mL (≈ 707 µM); in data set [6], over 256 µg/mL; in data set [10], 256 µg/mL (≈ 707 µM). Besides, the “DNA intercalation” value in the data set with salmon sperm DNA is “scored best in the binding assay”. Further, the IC50 in data set [2] is 2.2 ± 0.5 µM; in data set [4], 5 ± 1.3 µM; in data set [5], 2 to 9.4 µM; in [7], 9.4 ± 1.2 µM; in data set [8], 2 ± 0.7 µM; in data set [9], 4.4 ± 0.5 µM. Moreover, in [11], the IC50 is 2.3 ± 0.8 µM. Besides, in the data set with PBMC from healthy donors (100 to 0.006 μM), the “Impact on viability of normal PBMC (MTS)” value was “Only at the highest tested concentration (100 μM), there was an impact on the viability of these normal cells”. Further, in the data set with PBMC from healthy donors, the “Dead and apoptotic PBMC (propidium iodide, caspase 3/7, IncuCyte)” value was “caused apoptosis in normal cells only at the highest applied concentration of 100 μM; also recorded: an increase in the number of dead and apoptotic cells was observed at 100 μM”.

Regarding `O=C(COc1ccc(-c2nc3ccc(Cl)cc3[nH]2)cc1F)N1CCOCC1` [Compound 25, 2-(4-(6-Chloro-1H-benzo[d]imidazol-2-yl)-2-fluorophenoxy)-1-morpholinoethan-1-one], the MIC in [1], in data set [3], in [6] and in data set [10] was over 256 µg/mL each time. For the same compound, the IC50 was at least 64.8 µM in data set [13]; over 100 µM in [2]; over 100 µM in data set [4]; over 100 µM in data set [7]; over 100 µM in data set [8]; over 100 µM in [9]. Besides, the IC50 in [11] is over 100 µM.

With `O=C(COc1ccc(-c2nc3ccc(F)cc3[nH]2)cc1F)N1CCOCC1` [Compound 27, 2-(2-Fluoro-4-(6-fluoro-1H-benzo[d]imidazol-2-yl)phenoxy)-1-morpholinoethan-1-one], the minimal inhibitory concentration (MIC) in [1], in data set [3], in data set [6] and in data set [10] was over 256 µg/mL each time. The “DNA intercalation” value in the data set with salmon sperm DNA is “exhibit clear intercalating properties”. Moreover, the IC50 in data set [2], in data set [4], in data set [7], in data set [8], in data set [9] and in [11] was over 100 µM in each case.

In the case of `CCN(CC)CCOc1ccc(-c2nc3ccc(F)cc3[nH]2)cc1F` [Compound 26, N,N-Diethyl-2-(2-fluoro-4-(6-fluoro-1H-benzo[d]imidazol-2-yl)phenoxy)ethan-1-amine], the minimum inhibitory concentration (MIC) in data set [1], in data set [3], in data set [6] and in data set [10] was over 256 µg/mL throughout. For the same compound, in the data set on salmon sperm DNA, the “DNA intercalation” value is “scored best in the binding assay”. For the same compound, the IC50 in [2] came out at 35.4 ± 2.7 µM; in [4], 51.5 ± 0.1 µM; in [7], 49.5 ± 0.4 µM; in data set [8], 19.1 ± 1.8 µM; in data set [9], 33.8 ± 3.3 µM; in data set [11], 35.9 ± 1.3 µM.
